Screening data (PubChem BioAssay)
AHR act – activates the human aryl hydrocarbon receptor; activation, % at 5 µM; actives 2.5% (n = 320,000); AHR-responsive luciferase reporter cells, luminescence; AID 2796; P35869; in the data active = activation above about 47%;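 also: 0% = vehicle wells and 100% = reference agonist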
Target sequence (P35869 whole entry, looked up): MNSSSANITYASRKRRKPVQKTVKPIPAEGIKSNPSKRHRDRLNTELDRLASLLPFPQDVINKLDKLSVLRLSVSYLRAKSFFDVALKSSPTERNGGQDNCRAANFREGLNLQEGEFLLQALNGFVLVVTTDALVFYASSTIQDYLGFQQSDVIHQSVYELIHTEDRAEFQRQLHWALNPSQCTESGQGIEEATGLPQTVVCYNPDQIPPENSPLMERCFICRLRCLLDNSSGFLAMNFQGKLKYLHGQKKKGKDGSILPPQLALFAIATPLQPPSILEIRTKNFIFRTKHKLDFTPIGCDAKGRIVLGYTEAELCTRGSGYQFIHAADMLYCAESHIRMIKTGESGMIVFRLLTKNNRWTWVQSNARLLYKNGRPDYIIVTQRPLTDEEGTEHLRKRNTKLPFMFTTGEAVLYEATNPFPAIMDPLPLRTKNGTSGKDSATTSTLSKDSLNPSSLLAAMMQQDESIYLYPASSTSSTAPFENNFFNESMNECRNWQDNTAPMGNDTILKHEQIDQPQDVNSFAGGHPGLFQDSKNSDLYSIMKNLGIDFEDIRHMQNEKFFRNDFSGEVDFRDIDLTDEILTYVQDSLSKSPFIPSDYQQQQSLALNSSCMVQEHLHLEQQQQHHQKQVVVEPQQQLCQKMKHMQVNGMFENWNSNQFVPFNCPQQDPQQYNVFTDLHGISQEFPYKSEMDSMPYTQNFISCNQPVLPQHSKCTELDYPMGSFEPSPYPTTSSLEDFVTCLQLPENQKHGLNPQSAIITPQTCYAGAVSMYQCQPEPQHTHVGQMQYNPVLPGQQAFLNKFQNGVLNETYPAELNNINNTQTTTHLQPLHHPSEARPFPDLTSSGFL
STAT3 activator – STAT3 signaling activation; U3A cells, IL-6 STAT3-luciferase reporter, luminescence; 100% = signal with IL-6 EC80 alone; activation (% of control), % at 5.6 µM; actives 0.91% (n = 190,000);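 active = activation above the screen-wide mean of compound activation plus 3 SD, cut at about 130% in these data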;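 also: 0% = background luminescence of wells with medium and substrate only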
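Material: STAT3-luciferase reporter U3A cells; Probe or stimulus: IL-6 (33 ng/mL); Incubation: compound pre-incubation 1 h before IL-6, then 6 h stimulation at 37 °C; Technique: luminescence from STAT3-driven luciferase reporter; Evaluation: % activation versus median of IL-6-stimulated wells; Controls: IL-6-only high control.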
PERK inhibitor – inhibitors of human PERK kinase. Q9NZJ5. CHO PERK-DD fusion, SEAP luminescence translation reporter. inhibition, % at 5.6 µM. actives 0.17% (n = 220,000);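 active = inhibition above the mean inhibition of all tested compounds plus 3 SD, set separately per screening campaign, cut at about 2.9% in these data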;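 also: PERK kinase domain activated by AP20187 dimerizer at 100 nM; 0% = DMSO with dimerizer and 100% = rapamycin at 8.4 µM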
HSF1 inhib – HSF1 inhibition | AID 2098 | actives 0.77% (n = 300,000) | NIH3T3-HGL HSE-luciferase, MG132-induced, luminescence 8 h; active compounds read low | activity change, negative = inhibition, % at 7.5 µM (by protocol);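 active = more than half of replicate wells show activity change below -50%, luminescence cut by over half; inconclusive = some wells, but at most half, below -50%; inactive = no replicate well below -50%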;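 also: luciferase reports HSF-1 transcriptional activity via heat shock element; 0% = median of DMSO wells and -100% = zero luminescence signal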
Hsp70 activator – transcriptional activators of Hsp70 | HeLa Hsp70 promoter luciferase reporter, luminescence; scaled: vehicle 0, proteasome-inhibitor control 100% | activation, % at 10 µM | actives 0.04% (n = 200,000);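 active = activation above the mean across all tested compounds plus 3 SD, cutoff set per campaign, cut at about 5.5% in these data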;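 also: 100% = MG132 at 30 µM as the positive control and 0% = DMSO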
PolyA inh – yeast polyadenylation inhibition; S. cerevisiae SKY197-pL101 polyadenylation reporter, beta-gal luminescence; efflux-impaired pdr1/pdr3 knockout yeast; score 100 = 6 SD above DMSO; activity score, % at 12 µM; actives 0.02% (n = 300,000);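 active = lowest replicate activity score at least 50, where 100 means six control SD above control mean; inconclusive = lowest score under 50 but half or more replicates reach 50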;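 also: yeast exposed to compound for 9 h at 30 °C; higher score means more reporter readthrough which indicates perturbed polyadenylation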
An asterisk follows results filed as active; u = inconclusive; x = not tested or not shown. Rows were chosen to be rich in hits. Some 3.6% of all compounds tested hit in one or more screens of this group.

SMILES | AHR act | STAT3 activator | PERK inhibitor | HSF1 inhib | Hsp70 activator | PolyA inh
CC1=C(C(=O)OC(C)C)C(c2coc3ccccc3c2=O)C2=C(CCCC2=O)N1 (stereo unspecified) | 17.5 | 126.8 | -0.6 | x | -0.2 | x
O=C(N/N=C\c1ccc(-c2cccc(Cl)c2)o1)C(=O)NC1CCCC1 | 19.8 | 92.1 | 0.0 | -3.4 | -0.1 | 4.4
Clc1ccc(-c2cnc3ccccc3n2)cc1 | 52.5* | 110.7 | 1.1 | 19.4 | -0.2 | -21.5
CCOc1ccccc1CNC(=O)CCn1ccc2cc(S(=O)(=O)N3CCCCC3)ccc21 | 1.7 | x | x | -73.3* | x | -6.7
Fc1ccc(N=C2NN=C(c3cc(F)ccc3F)CS2)cc1 | 12.3 | 89.7 | 0.3 | x | -0.2 | x
CCC(=O)C1CCCN(C(=O)c2ccc(OC3CCN(C(=O)CCOC)CC3)cc2)C1 (stereo unspecified) | 4.2 | x | x | -8.6 | x | -5.5
COC(=O)c1c(C)[nH]c(O)c1C=Nc1ccc(C(C)C)cc1 | 90.4* | 113.5 | 0.8 | -6.8 | 0.1 | 2.9
Cc1ccc(Nc2nc(N)c([N+](=O)[O-])c(N3CCCC(C)C3)n2)cc1C (stereo unspecified) | 51.3* | 98.7 | 0.3 | 9.4 | -0.2 | 0.9
O=C(NCc1ccccc1)c1c[nH]c2cc3c(cc2c1=O)OCCO3 | 77.2* | 115.4 | -0.1 | -4.5 | 0.3 | 14.9
O=C1CCN(Cc2ccccc2)C=C1c1ccc(Cl)cc1 | 25.6 | x | x | x | x | x
O=C(Nc1nc2cc3c(cc2s1)OCCO3)C1=COCCO1 | -12.1 | x | -0.8 | -66.1* | x | 10.3
O=C(CC(=O)Nc1cc(Cl)ccc1Cl)Nc1cc(Cl)ccc1Cl | 15.3 | x | x | -0.7 | x | 4.9
O=C(/C=C/c1ccc(Br)o1)NCCCN1CCOCC1 | -1.0 | 94.3 | 0.2 | -65.8* | -0.3 | 12.5
CC(C)Cn1c(S(=O)(=O)O)nc2ccccc21 | 0.2 | x | 3.5* | -0.7 | x | 12.6
CCN(CC)C(=S)SCC(=O)Nc1ccc(S(N)(=O)=O)cc1 | 5.9 | 98.0 | 1.4 | 0.6 | 0.0 | 11.7
CCC(=O)n1nc(-c2cccnc2)nc1NCc1cccs1 | 13.0 | 104.6 | -0.1 | -90.7* | 0.1 | 18.0
Cc1cc(Cl)ccc1OCC(=O)Nc1ccncc1 | 1.3 | x | x | -59.3* | x | 27.7
Cc1ccc2nc(-c3sc4nc(C)cc(C)c4c3N)[nH]c2c1 | -9.8 | 140.2* | -0.5 | -60.7* | -0.3 | -19.1
COc1ccc(NC(=O)c2cccnc2)cc1OCC(C)C | 50.5* | x | x | -45.4 | x | -17.1
Fc1ccc(CSc2ccc3nnc(-c4cccnc4)n3n2)cc1 | 5.6 | 89.6 | 1.1 | 1.8 | -0.3 | 5.2
COc1ccc(CNC(=O)CC2C[C@H](C(=O)N3CCCCC3)[C@@]3(C)c4[nH]c5ccccc5c4CCN3C2=O)cc1OC (stereo partly specified) | 0.5 | x | x | x | x | x
c1ccc(-c2nnc3sc(-c4ccncc4)nn23)cc1 | -3.3 | 93.6 | -0.1 | -4.3 | -0.1 | -4.3
COc1cccc(Nc2nc(-c3ccc4c(c3)OCCO4)cs2)c1 | 71.7* | 110.0 | -0.8 | -2.2 | 0.6 | -8.6
CCOc1ccc(NCC(=O)c2ccc(C)cc2)cc1 | -2.2 | 97.4 | 0.3 | -54.0* | -0.1 | -17.8
COc1cccc(/C=N/NC(N)=S)c1OCc1cccc(Cl)c1 | 59.7* | 102.2 | -0.3 | 5.0 | -0.6 | -10.5
SMILES | AHR act | STAT3 activator | PERK inhibitor | HSF1 inhib | Hsp70 activator | PolyA inh
CC1Cc2ccccc2N1C(=O)CO/N=C/c1ccc(OC(F)F)cc1 (stereo unspecified) | 8.9 | 106.5 | 1.2 | -87.7* | -0.4 | 4.7
Cn1c(=O)c2ccccc2n(Cc2cccc(F)c2)c1=O | -0.3 | x | x | -1.5 | x | -17.1
COc1ccc(-c2noc(-c3ccc4c(c3)OCO4)n2)cc1 | 1.5 | 88.2 | 0.1 | 12.5 | 0.0 | -7.3
NS(=O)(=O)OCC(Cc1ccccc1)N1C(=O)c2ccccc2C1=O (stereo unspecified) | -1.7 | x | x | 0.8 | x | 6.2
NC(=O)c1cccnc1OCC(F)(F)F | -0.5 | x | -0.4 | 3.8 | x | 17.5
CC(C)(C)c1ccc(C(=O)Oc2ccccc2CCC(=O)O)cc1 | -0.8 | x | 3.4* | 2.3 | x | -2.0
CCOC(=O)/C(C#N)=C/c1cc(C)n(-c2ccccc2)c1C | 2.7 | 76.6 | 1.3 | -70.1* | -0.3 | -7.5
Clc1ccc(-c2nc(NCCN3CCOCC3)c3ccccc3n2)cc1 | 63.2* | 101.5 | -0.4 | 19.4 | -0.2 | -0.9
CN(NC(=O)C(C)(C)C)c1nc(-c2ccccc2)nnc1C(F)(F)F | 0.7 | 100.9 | 0.2 | 3.4 | 0.1 | 2.8
O=C(c1cccn2c(=O)c3ccccc3nc12)N1CCN(c2ccccn2)CC1 | 2.4 | 58.7 | -1.0 | 6.0 | -0.3 | 22.4
CCc1ccc(OCCNC(=O)c2ccccc2SCc2ccccc2)cc1 | 6.3 | 133.7* | 0.3 | 10.5 | -0.2 | 5.8
c1cc(Nc2cccc3nccnc23)c2nccnc2c1 | -3.5 | 75.6 | -0.3 | -5.5 | -0.1 | -47.7
CCc1cc2c(NCc3ccccc3)nc(C)nc2s1 | 3.8 | x | x | 2.9 | x | -7.9
Cc1cc(C(=O)CSc2nc3ccccc3[nH]2)c(C)n1C | 3.3 | 83.1 | 0.4 | 38.0 | 0.2 | 5.1
Cc1ccc(OCCNCC(O)COc2ccccc2)cc1 (stereo unspecified) | 65.8* | x | x | 3.3 | x | 9.5
CCCCC[C@H]1CN(Cc2ccccc2)C(=O)[C@@H]1CC(=O)NCc1ccccc1 | -2.4 | x | x | 2.4 | x | -6.1
Cc1ccc(NC(=O)c2oc3ccccc3c2NC(=O)C2CCCO2)cc1C (stereo unspecified) | 74.4* | 98.8 | -0.5 | 14.6 | -0.1 | 3.4
CNc1nc(N(C)C)nc(N(C)C)n1 | 14.8 | 135.7* | -0.1 | 0.8 | 0.1 | 21.0
Clc1nc(-c2ccccc2)cc(-c2ccc(Br)cc2)n1 | 68.5* | 137.8* | 0.7 | 6.1 | 0.0 | -20.5
CCOc1ccc(-c2nc(CSCC(=O)NCC3CCCO3)c(C)o2)cc1 (stereo unspecified) | -5.2 | x | x | -57.3* | x | 12.2
CCc1cccc2c(C(=O)COC(=O)c3ccc([N+](=O)[O-])s3)c[nH]c12 | 1.5 | 97.8 | 1.4 | -68.8* | -0.3 | -102.2
Cc1ccc2nc(SCC(=O)NCc3ccc(F)cc3)nc(=O)n2c1 | -2.2 | x | x | -0.9 | x | -9.7
CCOc1ccc(NC(=O)CN(C)C(=O)c2cccnc2Sc2ccc(C)c(C)c2)cc1OCC | 0.0 | x | x | 3.0 | x | 11.6
CCOC(=O)CN(c1ccccc1C)S(=O)(=O)c1ccc(Cl)cc1 | -4.8 | x | x | -2.1 | x | -15.2
CC(=O)c1ccc(S(=O)(=O)N2CCN(CC#N)CC2)cc1 | -0.1 | x | 4.5* | -3.7 | x | 27.7
O=C(O)Cc1ccc(NC(=S)Nc2ccc(Br)cc2Cl)cc1 | 2.6 | x | 1.6 | -7.8 | x | 7.5
COc1ccc(C(=O)NNC(=S)NC(=O)c2cccs2)cc1 | 4.8 | x | x | -74.4* | x | -10.8
